Measurements from ChEMBL document CHEMBL3259554, “Discovery, synthesis, and optimization of antimalarial 4(1H)-quinolone-3-diarylethers” (J Med Chem, 2014).
Activity calls are given as the source filed them. The calls are words filed in the database; no cut-off is given here.

Key:
Plasmodium falciparum [1] = assay: Antimalarial activity against chloroquine-sensitive Plasmodium falciparum D6 MRA-285 infected in human red blood cells assessed as suppression of parasitemia after 72 hrs by SYBR Green I-based fluorescence method; assay type: functional, organism-based; details: D6 MRA-285, 72 h
Summary of the method: (§1)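 Asynchronous parasites in human erythrocytes, RPMI-1640 with HEPES, hypoxanthine, glucose, glutamine, 0.5% Albumax II; 2% hematocrit, 0.2% initial parasitemia. Triplicate 2-fold dilutions from 1 μM (lower start if needed), 72 h at 37 °C under 5% O2/5% CO2/90% N2. SYBR Green I dye-detergent added, 1 h dark at room temperature, fluorescence read. EC50 averaged over at least three determinations.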

[2] = Antimalarial activity against multidrug-resistant Plasmodium falciparum Dd2 MRA-156 infected in human red blood cells assessed as suppression of parasitemia after 72 hrs by SYBR Green I-based fluorescence method; assay type: functional; summary of the method: as §1
Plasmodium falciparum [3] = assay: Antimalarial activity against atovaquone-resistant clinical isolate Plasmodium falciparum TM90-C2B infected in human red blood cells assessed as suppression of parasitemia after 72 hrs by SYBR Green I-based fluorescence method; assay type: functional, organism-based; summary of the method: as §1
HepG2 = assay: Cytotoxicity against human HepG2 cells after 24 hrs incubation by Alamar Blue assay; assay type: cell-based; details: HepG2, 24 h
Summary of the method: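 HepG2 cells grown in RPMI-1640 with 10% FBS and seeded at 2 × 10⁴ cells/well, attached overnight. Drug serially diluted from 10 mM DMSO stocks to 2.5 nM–10 μM and incubated 24–36 h. Medium then replaced and cells kept a further 24 h. Resazurin added (final 10 μM) for 3 h, fluorescence read at ex 560/em 590 nm. Run in triplicate; IC50 by nonlinear logistic regression.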

Plasmodium yoelii [4] = assay: Antimalarial activity against Plasmodium yoelii MR4 MRA-428 infected in mouse CF1 assessed as reduction on parasite burden administered through oral gavage once daily for 4 days; assay type: functional
Summary of the method: (§2)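 P. yoelii-infected mice, randomly grouped in fours; dosing began day after inoculation (day 1), once daily by oral gavage in PEG-400 for four successive days; initial doses 0.1, 0.3, 1.0, 3.0, 10 mg/kg/day, range adjusted as needed. Day-5 Giemsa-smear parasitemia vs drug-free controls; ED50 derived graphically. Cure = parasite free 30 days after last dose; cure dose termed non-recrudescence dose.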

Plasmodium yoelii [5] = assay: Antimalarial activity against Plasmodium yoelii MR4 MRA-428 infected in mouse CF1 assessed as dose required to achieve cure measured as 30 days survival administered through oral gavage once daily for 4 days; assay type: functional; summary of the method: as §2
[6] = Inhibition of human cytochrome bc1 complex derived from HEK293 cell mitochondria using 50 uM decylubiquinol as substrate
Summary of the method: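 Mitochondria isolated from HEK-293 cells by Dounce homogenization and differential centrifugation, dispersed in 2 mg/mL dodecyl maltoside for 45 min on ice, then clarified. Baseline-subtracted initial rates expressed as a fraction of uninhibited control.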

Liver microsome [7] = assay: Metabolic stability in rat liver microsomes; assay type: ADME
Summary of the method: (§3)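 Compound at 1 μM incubated at 37 °C with liver microsomes (0.4 mg protein/mL) in 0.1 M phosphate pH 7.4. Started with an NADPH-regenerating system plus MgCl₂ and quenched with cold acetonitrile at time points up to 60 min. Parent loss followed by LC-MS and fitted to first-order decay to give half-life and intrinsic clearance. E_H used liver blood flow of 20.7 (human) or 55.2 (rat) mL/min/kg.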

Liver microsome [8] = assay: Metabolic stability in human liver microsomes; assay type: ADME; summary of the method: as §3
[9] = Inhibition of cytochrome bc1 complex isolated from trophozoite stage Plasmodium falciparum
Summary of the method: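 P. falciparum mitochondrial preparation assayed for cytochrome c reductase at 35 °C in a stirred cuvette. Buffer: 100 μM decylubiquinol, 100 μM horse heart cytochrome c, 0.1 mg/mL dodecyl maltoside, 60 mM HEPES pH 7.4, 10 mM malonate, 1.0 mM EDTA, 2.0 mM KCN. Baseline subtracted from the initial rate; activity expressed as a fraction of uninhibited control.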

[10] = Selectivity ratio of IC50 for human cytochrome bc1 complex to EC50 for Plasmodium falciparum cytochrome bc1 complex
Plasmodium yoelii [11] = assay: Antimalarial activity against Plasmodium yoelii MR4 MRA-428 infected in mouse CF1 assessed as reduction on parasite burden at 64 mg/kg administered through oral gavage once daily for 4 days; assay type: functional, organism-based; set-up: dose 64 mg/kg
Summary of the method: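 P. yoelii model in mice, randomized into groups of four. Oral gavage in PEG-400 once daily for four successive days, starting the day after inoculation. Giemsa-stained blood smears read microscopically on day 5. Parasite burden compared with drug-free controls. Animals parasite free 30 days after the last dose counted as cured.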

Compound | EC50 (Plasmodium falciparum [1]) [nM] | EC50 [2] [nM] | EC50 (Plasmodium falciparum [3]) [nM] | IC50 (HepG2) [nM] | ED50 (Plasmodium yoelii [4]; MR4 MRA-428, po, 96 h) [mg/kg/day] | NRD (Plasmodium yoelii [5]) | IC50 [6] [nM] | Stability (Liver microsome [7]) | Stability (Liver microsome [8]) | ED90 (Plasmodium yoelii [4]; MR4 MRA-428, po, 96 h) [mg/kg/day] | EC50 [9] [nM] | Ratio IC50/EC50 [10] | IC50 [9] [nM] | ED50 (Plasmodium yoelii [4]) | Activity (Plasmodium yoelii [11])
Cc1[nH]c2ccccc2c(=O)c1-c1ccc(Oc2ccccc2)cc1 | 8.4 | 12 | 7.2 | > 10000 |  |  |  |  |  |  |  |  |  |  | 
COc1cc2[nH]c(C)c(-c3ccc(Oc4ccc(OC(F)(F)F)c(F)c4)cc3)c(=O)c2cc1Cl | 12 | 12 | 5.8 | > 10000 |  |  |  |  |  |  |  |  |  |  | 
COc1cc2[nH]c(C)c(-c3ccc(Oc4ccccc4)cc3)c(=O)c2cc1F | 40 | 43 | 8.5 | > 10000 |  |  |  |  |  |  |  |  |  |  | 
COc1cc2[nH]c(C)c(-c3ccc(Oc4ccc(F)c(OC(F)(F)F)c4)cc3)c(=O)c2cc1Cl | 0.4 | 0.5 | 0.3 | > 10000 | 0.06 | >3 mg/kg/day |  |  |  |  |  |  |  |  | 
Cc1[nH]c2ccc(F)cc2c(=O)c1-c1ccc(Oc2ccc(OC(F)(F)F)cc2)cc1 | 1.5 | 2.4 | 1.7 | > 10000 | 0.1 | 3 mg/kg/day | > 10000 | Stable | Stable |  |  |  |  |  | 
COc1ccc2c(=O)c(-c3ccc(Oc4ccc(OC(F)(F)F)cc4)cc3)c(C)[nH]c2c1 | 1.7 | 3.4 | 2.3 | > 10000 |  |  | > 10000 | Unstable | Unstable |  |  |  |  |  | 
COc1cc2[nH]c(C)c(-c3ccc(Oc4ccc(OC(F)(F)F)cc4)cc3)c(=O)c2cc1Cl | 2.2 | 2.5 | 1.4 | > 10000 | 0.02 | 0.3 mg/kg/day | > 10000 | Stable | Stable | 0.06 | 0.56 | > 20000 |  |  | 
COc1cc2[nH]c(C)c(-c3ccc(Oc4ccc(C(F)(F)F)cn4)cc3)c(=O)c2cc1Cl | 8.1 | 6.8 | 4.1 | > 10000 |  |  |  |  |  |  |  |  |  |  | 
COc1cc2[nH]c(C)c(-c3ccc(Oc4ccc(Cl)cc4)cc3)c(=O)c2cc1Cl | 1.9 | 1.8 | 1.2 | > 10000 | 0.05 | >0.3 mg/kg/day |  |  |  |  |  |  |  |  | 
COc1cc2[nH]c(C)c(-c3ccc(Oc4cccc(OC(F)(F)F)c4)cc3)c(=O)c2cc1Cl | 0.03 | 0.03 | < 0.03 | > 10000 | > 3 | >3 mg/kg/day |  |  |  |  |  |  |  |  | 
Cc1[nH]c2ccc(Cl)cc2c(=O)c1-c1ccc(Oc2ccc(OC(F)(F)F)cc2)nc1 | 3.6 | 6.1 | 1.5 | > 10000 |  |  |  |  |  |  |  |  |  |  | 
CCCCCCCc1c(C)[nH]c2cc(OC)c(Cl)cc2c1=O | 1.4 | 2.3 | 0.8 |  |  |  | > 10000 |  |  |  |  |  |  |  | 
O=C1C(O)=C([C@H]2CC[C@H](c3ccc(Cl)cc3)CC2)C(=O)c2ccccc21 [ATOVAQUONE] | 0.1 | 0.1 | 7700 | > 10000 |  |  | 410 |  |  |  |  |  | 2 |  | 
Cc1[nH]c2ccc(Cl)cc2c(=O)c1-c1ccc(Oc2ccc(OC(F)(F)F)cc2)cc1 | 3.2 | 5.6 | 2.3 | > 10000 | 0.2 | >3 mg/kg/day | > 10000 | Stable | Stable |  |  |  |  |  | 
Cc1[nH]c2ccccc2c(=O)c1-c1ccc(Oc2ccc(OC(F)(F)F)cc2)cc1 | 4.1 | 5.9 | 7.5 | > 10000 | 0.1 | 3 mg/kg/day | 1900 |  |  |  |  |  | 8.9 |  | 
Cc1[nH]c2ccccc2c(=O)c1-c1ccc(Oc2ccc(OC(F)(F)F)cc2)nc1 | 3 | 5.8 | 4.3 | > 10000 |  |  |  |  |  |  |  |  |  |  | 
COc1cc2[nH]c(C)c(-c3ccc(Oc4ccc(F)cc4)cc3)c(=O)c2cc1Cl | 0.8 | 3.8 |  | > 10000 | < 1 | >3 mg/kg/day |  |  |  |  |  |  |  |  | 
COc1cc2[nH]c(C)c(-c3ccc(Oc4ccc(OC(F)(F)F)cc4)cc3)c(=O)c2cc1F | 1.4 | 1.4 | 0.5 | > 10000 | 0.05 |  | > 10000 | Stable | Stable |  |  |  |  |  | 
CCCCCCCc1c(C)nc2cc(OC)ccc2c1O | 3.8 | 3.1 | 11 | > 10000 |  | inactive | > 10000 |  |  |  |  |  |  | inactive | 
Cc1[nH]c2ccc(F)cc2c(=O)c1-c1ccc(Oc2ccc(OC(F)(F)F)cc2)nc1 | 13 | 13 | 11 | > 10000 |  |  |  |  |  |  |  |  |  |  | 
COc1cc2[nH]c(C)c(-c3ccc(Oc4ccc(C(F)(F)F)cc4)cc3)c(=O)c2cc1Cl | 0.3 | 0.3 | 0.05 | > 10000 | 0.03 | 1 mg/kg/day |  |  |  |  |  |  |  |  | 
COc1cc2[nH]c(C)c(-c3ccc(Oc4ccc(OC(F)(F)F)cc4)nc3)c(=O)c2cc1Cl | 0.3 | 0.2 | 0.4 | > 10000 | 0.3 | >3 mg/kg/day |  |  |  |  |  |  |  |  | 
COc1cc2[nH]c(C)c(-c3ccc(Oc4ccc(OC(F)(F)F)cc4)cn3)c(=O)c2cc1Cl | 0.4 | 0.5 | 0.2 | > 10000 | < 1 | >3 mg/kg/day |  |  |  |  |  |  |  |  | 
COc1cc2[nH]c(C)c(-c3cnc(Oc4ccc(OC(F)(F)F)cc4)nc3)c(=O)c2cc1Cl | > 2500 | > 2500 | > 2500 | > 10000 |  |  |  |  |  |  |  |  |  |  | 
CCN(CC)CCCC(C)Nc1ccnc2cc(Cl)ccc12 (stereo unspecified) [CHLOROQUINE] |  |  |  |  | 2.2 | >64 mg/kg/day |  |  |  |  |  |  |  |  | inactive
